From ChEMBL document CHEMBL4359826, “Preparation of bivalent agonists for targeting the mu opioid and cannabinoid receptors” (Eur J Med Chem, 2019)
Activity calls are given as the source filed them.

Key:
[1] = molecular target: T1, Cannabinoid receptor (Rattus norvegicus) (UniProt Q9QZN9+P20272); assay: Displacement of [3H]JWH-018 from CB1R/CB2R in Wistar rat brain membranes at 10 uM after 60 mins by liquid scintillation analysis; format: cell membranes
How it was run: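 Whole rat brain membranes (cerebellum removed; 0.3–0.5 mg/mL protein) in 50 mM Tris-HCl pH 7.4 with 2.5 mM EGTA, 5 mM MgCl2 and 0.5 mg/mL fatty-acid-free BSA, 30 °C. Kinetics used 0.6 nM [3H]JWH-018: association over 0–90 min, dissociation started with 10 µM JWH-018 after 60 min. Saturation over 0.5–35 nM. Competitors at 10^-11–10^-5 M, 60 min. Nonspecific binding with 10 µM JWH-018. Filtration onto PEI-soaked GF/B filters; n≥3.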

[2] = molecular target: T1, Cannabinoid receptor (Rattus norvegicus); assay: Antagonist activity at CB1R/CB2R in Wistar rat brain membranes at 10 uM in presence of JWH-018 after 60 mins by [35S]-GTPgammaS binding assay relative to control; format: functional, cell membranes
How it was run: (§1)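 Rat brain membranes (30 µg protein/tube) incubated 60 min at 30 °C with 0.05 nM [35S]GTPγS and ligand at 10^-10–10^-5 M. Buffer: 50 mM Tris-HCl pH 7.4 with 30 µM GDP, 100 mM NaCl, 3 mM MgCl2, 1 mM EGTA. […] Nonspecific binding taken with 10 µM GTPγS; basal set as 100%. Filtration and scintillation counting; n≥3.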

[3] = molecular target: T2, Cannabinoid receptor (Rattus norvegicus, UniProt Q9QZN9+P20272); assay: Displacement of [3H]JWH-018 from CB1R/CB2R in Wistar rat brain membranes after 60 mins by liquid scintillation analysis; format: cell membranes
[4] = Agonist activity at MOR/CB1R/CB2R receptor in Wistar rat brain membranes after 60 mins by [35S]-GTPgammaS binding assay; format: cell membranes
[5] = organism: Rattus norvegicus; conditions: Wistar, Brain, Membranes, at 10 µM
[6] = molecular target: T2, Cannabinoid receptor; format: cell membranes, Wistar, Brain, Membranes
[7] = molecular target: Kappa-type opioid receptor (Cavia porcellus, UniProt P41144); format: cell membranes, Brain, Membranes
[8] = molecular target: Mu-type opioid receptor (Rattus norvegicus, UniProt P33535); assay: Displacement of [3H]DAMGO from MOR in Wistar rat brain membranes after 60 mins by liquid scintillation analysis; format: cell membranes
[9] = molecular target: Delta-type opioid receptor (Rattus norvegicus, UniProt P33533); assay: Displacement of [3H]Ile5,6-deltorphin-2 from DOR in Wistar rat brain membranes after 60 mins by liquid scintillation analysis; format: cell membranes
[10] = organism: Rattus norvegicus; assay: Agonist activity at MOR/CB1R/CB2R in Wistar rat brain membranes at 10 uM in presence of naloxone,rimonabant and AM630 after 60 mins by [35S]-GTPgammaS binding assay relative to control; format: cell membranes; how it was run: as §1
[11] = test system: Rattus norvegicus; assay: Effect on nociception of the contralateral paw in rat model of sodium iodoacetate-induced osteoarthritis paw withdrawal threshold in early phase at 20 ug administered as intrathecal injection measured up to 45 mins by Von Frey test (reference value: 44 +/- 2.4 g); format: organism-based; conditions: in vivo, icv_or_intrathecal, 0.75 h
[12] = molecular target: Cannabinoid receptor 1 (Rattus norvegicus) (UniProt P20272); assay: Agonist activity at CB1R in Wistar rat brain membranes at 10 uM in presence of rimonabant after 60 mins by [35S]-GTPgammaS binding assay relative to control; format: functional, cell membranes; how it was run: as §1
[13] = test system: Rattus norvegicus; assay: Effect on nociception of the contralateral paw in rat model of sodium iodoacetate-induced osteoarthritis paw withdrawal threshold in late phase at 20 ug administered as intrathecal injection measured after 60 to 90 mins by Von Frey test (reference value: 43 +/- 3.4 g); format: organism-based; conditions: in vivo, icv_or_intrathecal
[14] = organism: Rattus norvegicus; assay: Agonist activity at MOR/CB1R/CB2R in Wistar rat brain membranes after 60 mins by [35S]-GTPgammaS binding assay relative to control; format: cell membranes; how it was run: as §1
[15] = test system: Mus musculus; assay: Antinociceptive activity in CD-1 mouse assessed as increase in thermal latency at 10 mg/kg, iv after 15 to 120 mins by hot plate technique; format: functional, organism-based
How it was run: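 Male CD-1 mice (25 g) given 10 mg/kg i.v. in 10 mL/kg; vehicle saline with 5% DMSO. Hot plate held at 55.0 °C. Latency to paw lick or jump, cut-off 60 s, read at 15–120 min. Baseline is the mean of three pre-test readings. Data given as %MPE; n=6/group.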

[16] = molecular target: T3, Cannabinoid receptor 2 (Rattus norvegicus, UniProt Q9QZN9); assay: Agonist activity at CB2R in Wistar rat brain membranes in presence of AM630 after 60 mins by [35S]-GTPgammaS binding assay; format: functional, cell membranes; how it was run: as §1
T3 sequence (Q9QZN9 whole entry): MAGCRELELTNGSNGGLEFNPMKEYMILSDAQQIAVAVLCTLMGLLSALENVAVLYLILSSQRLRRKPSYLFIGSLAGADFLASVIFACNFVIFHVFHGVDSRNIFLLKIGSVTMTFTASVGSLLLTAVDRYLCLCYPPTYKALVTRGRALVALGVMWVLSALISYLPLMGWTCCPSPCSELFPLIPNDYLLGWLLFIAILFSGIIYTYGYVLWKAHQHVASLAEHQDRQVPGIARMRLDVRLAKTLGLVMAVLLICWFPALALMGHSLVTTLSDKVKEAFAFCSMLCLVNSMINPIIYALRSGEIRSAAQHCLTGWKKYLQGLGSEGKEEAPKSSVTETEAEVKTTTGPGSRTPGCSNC

[17] = molecular target: T4, Cannabinoid receptor 2 (Rattus norvegicus) (UniProt Q9QZN9); assay: Agonist activity at CB2R in Wistar rat brain membranes at 10 uM in presence of AM630 after 60 mins by [35S]-GTPgammaS binding assay relative to control; format: functional, cell membranes; how it was run: as §1
T4 sequence (whole entry): T3 sequence (Q9QZN9 whole entry)

[18] = molecular target: Cannabinoid receptor 1 (Rattus norvegicus, UniProt P20272); assay: Agonist activity at CB1R in Wistar rat brain membranes in presence of rimonabant after 60 mins by [35S]-GTPgammaS binding assay; format: functional, cell membranes; how it was run: as §1
[19] = test system: Rattus norvegicus; assay: Antiallodynic activity in sodium iodoacetate-induced rat model of osteoarthritis assessed as increase in maximum effect in early phase at 20 ug administered as intrathecal injection measured up to 45 mins by Von Frey test; format: functional, organism-based

Mu-type opioid receptor, sequence (P33535 whole entry): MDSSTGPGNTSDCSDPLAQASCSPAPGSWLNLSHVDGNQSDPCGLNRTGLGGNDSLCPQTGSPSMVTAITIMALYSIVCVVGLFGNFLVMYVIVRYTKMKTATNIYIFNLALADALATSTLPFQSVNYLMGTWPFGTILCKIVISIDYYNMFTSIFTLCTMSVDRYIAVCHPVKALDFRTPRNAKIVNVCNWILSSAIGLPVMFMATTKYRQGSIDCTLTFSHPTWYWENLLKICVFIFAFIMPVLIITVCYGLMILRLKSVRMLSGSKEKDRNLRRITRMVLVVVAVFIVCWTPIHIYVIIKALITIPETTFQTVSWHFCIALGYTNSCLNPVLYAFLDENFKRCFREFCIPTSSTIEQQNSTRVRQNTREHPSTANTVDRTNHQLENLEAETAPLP
Kappa-type opioid receptor, sequence (P41144 whole entry): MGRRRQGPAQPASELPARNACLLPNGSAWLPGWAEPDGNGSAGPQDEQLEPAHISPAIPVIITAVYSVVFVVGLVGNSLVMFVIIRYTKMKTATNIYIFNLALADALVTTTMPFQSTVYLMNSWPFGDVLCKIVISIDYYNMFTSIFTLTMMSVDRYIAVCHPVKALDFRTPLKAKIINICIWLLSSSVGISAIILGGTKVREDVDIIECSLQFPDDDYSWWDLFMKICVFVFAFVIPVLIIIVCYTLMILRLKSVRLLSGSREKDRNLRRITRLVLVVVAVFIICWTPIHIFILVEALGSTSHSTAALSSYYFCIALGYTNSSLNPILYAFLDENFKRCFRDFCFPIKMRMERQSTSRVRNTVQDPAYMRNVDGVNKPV
Delta-type opioid receptor, sequence (P33533 whole entry): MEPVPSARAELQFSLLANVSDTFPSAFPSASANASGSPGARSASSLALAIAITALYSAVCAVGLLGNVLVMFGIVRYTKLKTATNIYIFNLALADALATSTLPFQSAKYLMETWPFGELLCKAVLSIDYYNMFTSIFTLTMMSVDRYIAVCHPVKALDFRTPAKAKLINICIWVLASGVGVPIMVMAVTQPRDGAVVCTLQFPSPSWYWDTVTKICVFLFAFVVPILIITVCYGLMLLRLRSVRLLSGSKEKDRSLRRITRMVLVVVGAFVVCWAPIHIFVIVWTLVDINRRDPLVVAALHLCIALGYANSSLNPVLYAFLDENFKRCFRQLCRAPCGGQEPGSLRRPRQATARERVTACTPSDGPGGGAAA
T1 sequence (P20272 whole entry, looked up, one chain of several): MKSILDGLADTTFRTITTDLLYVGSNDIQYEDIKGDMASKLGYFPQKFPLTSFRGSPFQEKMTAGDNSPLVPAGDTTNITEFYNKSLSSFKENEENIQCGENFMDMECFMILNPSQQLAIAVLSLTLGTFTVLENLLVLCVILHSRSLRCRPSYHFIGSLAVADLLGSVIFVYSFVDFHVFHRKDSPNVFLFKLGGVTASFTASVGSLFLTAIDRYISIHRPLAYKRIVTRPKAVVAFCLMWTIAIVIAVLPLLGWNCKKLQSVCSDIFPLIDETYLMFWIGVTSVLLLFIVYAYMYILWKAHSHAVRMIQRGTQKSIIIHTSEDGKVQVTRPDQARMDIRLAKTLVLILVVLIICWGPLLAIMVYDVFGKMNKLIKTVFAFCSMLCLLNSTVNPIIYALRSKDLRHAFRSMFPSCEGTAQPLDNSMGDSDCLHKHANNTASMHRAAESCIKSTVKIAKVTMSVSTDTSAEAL
Cannabinoid receptor 1, sequence (P20272 whole entry): as the sequence (P20272 whole entry, looked up, one chain of several) above
Cannabinoid receptor 1 (Rattus norvegicus), sequence (P20272 whole entry): as the sequence (P20272 whole entry, looked up, one chain of several) above

Compound | Ki [3] [nM] | EC50 [4] [nM] | Emax [5] [%] | Ki [7] [nM] | Ki [8] [nM] | Ki [9] [nM] | other results
NC(=O)[C@H](Cc1ccccc1)NC(=O)[C@H](Cc1ccccc1)NC(=O)[C@@H]1CCCN1C(=O)[C@@H](N)Cc1ccc(O)cc1 | – | – | – | – | – | – | Activity [1]: inactive
Cc1c(C(=O)NN2CCCCC2)nn(-c2ccc(Cl)cc2Cl)c1-c1ccc(Cl)cc1 | – | – | – | – | – | – | Emax [2]: 100%
CC(C)C[C@H](NC(=O)[C@H](Cc1ccccc1)NC(=O)[C@H](CCCCN)NC(=O)[C@H](Cc1ccccc1)NC(=O)[C@H](CC(N)=O)NC(=O)[C@@H](NC(=O)[C@@H]1CCCN1)C(C)C)C(=O)N[C@@H](CO)C(=O)N[C@@H](Cc1cnc[nH]1)C(=O)O [HEMOPRESSIN] | 2793 | – | – | – | – | – | –
CC(=O)NCCCCCn1cc(C(=O)c2cccc3ccccc23)c2ccccc21 | 145 | 2150 | 83 | – | – | – | Ki [6]: 149 nM
C[C@@H](NC(=O)[C@@H](N)Cc1ccc(O)cc1)C(=O)NCC(=O)N[C@@H](Cc1ccccc1)C(=O)NCCC(=O)NCCCCCn1cc(C(=O)c2cccc3ccccc23)c2ccccc21 | 919 | 18 | 114 | 151 | 48 | 190 | Ki [6]: 1216 nM
COc1ccc2c3c1O[C@H]1/C(=N\OCC(=O)NCCCCCCN)CC[C@@]4(O)[C@@H](C2)N(C)CC[C@]314 | – | 305 | 111 | 380 | 41 | 659 | –
NC(=O)[C@H](Cc1ccccc1)NC(=O)[C@H](Cc1c[nH]c2ccccc12)NC(=O)[C@@H]1CCCN1C(=O)[C@@H](N)Cc1ccc(O)cc1 | – | – | – | – | – | – | Activity [1]: inactive
C[C@@H](NC(=O)[C@@H](N)Cc1ccc(O)cc1)C(=O)NCC(=O)N[C@@H](Cc1ccccc1)C(=O)NCC(=O)NCCCCCn1cc(C(=O)c2cccc3ccccc23)c2ccccc21 | 251 | 114 | 160 | 63 | – | 134 | Emax [10]: 100%; Activity [11]: 39 g; Emax [12]: 125%; Activity [13]: 35 g; Emax [14]: 161%; Activity [15]: Active; Ki [6]: 317 nM; EC50 [16]: 671 nM; Emax [17]: 148%; EC50 [18]: 378 nM; Activity [19]: Active
COc1ccc2c3c1O[C@H]1/C(=N\OCC(=O)O)CC[C@@]4(O)[C@@H](C2)N(C)CC[C@]314 | – | 225 | 109 | > 10000 | 24 | 110 | –
COc1ccc2c3c1O[C@H]1/C(=N\OCC(=O)NCCCOCCOCCOCCCN)CC[C@@]4(O)[C@@H](C2)N(C)CC[C@]314 | – | 200 | 112 | 503 | 74 | 757 | –
COc1ccc2c3c1O[C@H]1/C(=N\OCC(=O)NCCN)CC[C@@]4(O)[C@@H](C2)N(C)CC[C@]314 | – | 450 | 113 | 471 | 17 | 533 | –
